From ChEMBL document CHEMBL4330180, “Identification of Portimine B, a New Cell Permeable Spiroimine That Induces Apoptosis in Oral Squamous Cell Carcinoma” (ACS Med Chem Lett, 2019) come the findings set out here.

Series [1] in a line: Permeability of the compound at 100 uM after 6 hrs by PAMPA. In kind it is ADME. Background: PAMPA measures passive passage across an artificial lipid membrane.
The subject of series [2] is UMSCC23. The experiment in a line: Antiproliferative activity against human UMSCC23 cells after 48 hrs by ATP-based Cell Titer-Glo assay. It counts as functional. Particulars: for IC50: UMSCC23, 48 h. Put shortly:
(§1)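 OCSCC cells cultured with increasing concentrations of purified compound (98% by UPLC-PDA). Read-out was ATP-based luminescent proliferation. Exposure is given as 48 h in the figure legend and 36 h in the text. IC50 values were taken from the dose-response curves. Error bars are SD.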
In general terms: In ATP-based viability assays light output follows the ATP content of the culture.

Series [3] is described as follows: (§2) Antiproliferative activity against human HN12 cells after 48 hrs by ATP-based Cell Titer-Glo assay. In kind it is functional. Particulars: HN12, 48 h. Put shortly: as §1
The test system of series [4] is HN12. The series is described as §2. In kind it is functional. Put shortly:
as §1

The test system of series [5] is UMSCC23. Briefly: Induction of apoptosis in human UMSCC23 cells assessed as increase in GADD45alpha mRNA expression at antiproliferative IC50 over 36 hrs by RT-qPCR analysis. In kind it is functional, cell-based. The method in brief:
(§3)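 OCSCC cultures treated at the IC50 from the ATP proliferation assay. cDNA libraries were made from the treated cells and analysed for apoptotic transcripts by Taqman RT-qPCR. Three independent experiments were run, each in triplicate, with error bars given as SEM.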
In general terms: Real-time PCR tracks product formation cycle by cycle.

For series [6], the system named is UMSCC23. Briefly: Induction of apoptosis in human UMSCC23 cells assessed as increase in NOXA mRNA expression at antiproliferative IC50 over 36 hrs by RT-qPCR analysis. It counts as functional, cell-based. Put shortly:
as §3

Series [7] deals with UMSCC23. Briefly: Induction of apoptosis in human UMSCC23 cells assessed as increase in DR5 mRNA expression at antiproliferative IC50 over 36 hrs by RT-qPCR analysis. It counts as functional, cell-based. Put shortly: as §3
The test system of series [8] is UMSCC23. The experiment in a line: Induction of apoptosis in human UMSCC23 cells assessed as increase in Bcl2 mRNA expression at antiproliferative IC50 over 36 hrs by RT-qPCR analysis. In kind it is functional, cell-based. Put shortly: as §3
The test system of series [9] is HN12. Briefly: Induction of apoptosis in human HN12 cells assessed as increase in GADD45alpha mRNA expression at antiproliferative IC50 over 36 hrs by RT-qPCR analysis. In kind it is functional, cell-based. Put shortly:
as §3

Series [10] concerns HN12. The experiment in a line: Induction of apoptosis in human HN12 cells assessed as increase in NOXA mRNA expression at antiproliferative IC50 over 36 hrs by RT-qPCR analysis. In kind it is functional, cell-based. Put shortly: as §3
The test system of series [11] is HN12. The experiment in a line: Induction of apoptosis in human HN12 cells assessed as increase in DR5 mRNA expression at antiproliferative IC50 over 36 hrs by RT-qPCR analysis. In kind it is functional, cell-based. The method in brief:
as §3

In series [12] the test system is HN12. The experiment in a line: Induction of apoptosis in human HN12 cells assessed as increase in Bcl2 mRNA expression at antiproliferative IC50 over 36 hrs by RT-qPCR analysis. In kind it is functional, cell-based. Put shortly: as §3
The test system of series [13] is HN12. The experiment in a line: Induction of apoptosis in human HN12 cells assessed as genomic DNA laddering after 48 hrs by agarose gel electrophoresis method. In kind it is functional, cell-based. Put shortly: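 HN12 cells treated for 48 h at the proliferation-assay IC50 and at a semilog dose above and below it. Genomic DNA was resolved electrophoretically and scored for laddering.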

Calls of active or inactive are those of the source. The calls are words filed in the database; no cut-off is given here.

Broadly, the IC50 is the concentration at which inhibition is half-maximal. Compound `C=CC1=C[C@@H]2[C@@H]3O[C@]4(CC[C@H](O4)[C@@H](C)C[C@@H](O)C3=O)C[C@H](O)C3=NCC[C@@]32CC1` gave a permeability in series [1] of 54%. The Activity entry with UMSCC23 [2] and in the series on HN12 [4] was “Dose-dependent effect” in each case. In addition, the IC50 in the series with UMSCC23 [2] was 0.0032 µM; in series [3], 0.0028 µM. Also, the result with UMSCC23 [5], with UMSCC23 [6], with UMSCC23 [7], in the series with UMSCC23 [8], in the series on HN12 [9] and in the series with HN12 [10] was Active. For the same compound, the outcome in the series on HN12 [11], in the series on HN12 [12] and in the series with HN12 [13] was Active.
`C[C@]12C=CC(=O)C=C1CC[C@@H]1[C@@H]2C(=O)C[C@@]2(C)[C@H]1CC[C@]2(O)C(=O)CO` [PREDNISONE]: the permeability in [1] is recorded as 12%.
Compound `C=CC1=C[C@@H]2[C@@H]3O[C@](O)(CC[C@H](O)[C@@H](C)C[C@@H](O)C3=O)CC(=O)C3=NCC[C@@]32CC1` registered a permeability in series [1] of 35%. Besides, the IC50 amounted to 0.229 µM in the series on UMSCC23 [2] and 0.117 µM in [3]. The outcome in the series with UMSCC23 [5], with UMSCC23 [6], with UMSCC23 [7], in the series on UMSCC23 [8], with HN12 [9] and in the series with HN12 [10] was Active. For the same compound, the result in the series on HN12 [11], in the series on HN12 [12] and in the series on HN12 [13] was Active.
